Laboratory results reported in ChEMBL document CHEMBL3992561, “Synthesis of 1,3,5-trisubstituted pyrazolines as potential antimalarial and antimicrobial agents” (Bioorg Med Chem, 2017).
Values after ≈ are worked out from the molar mass of the structure shown.

Tested on: Aspergillus niger
Assay: Antifungal activity against Aspergillus niger MTCC 8189 after 48 hrs by broth microdilution method
Format: functional
Conditions: MTCC 8189, 48 h
Outline: (§1)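 Fungi grown in Sabouraud liquid medium, inoculum 0.5–2.5 x 10^3 CFU/ml. Broth microdilution per NCCLS using twofold serial dilutions in sterile water from DMSO solutions. Incubated at 35°C for 48 h. MIC (µg/ml) was the lowest concentration with no visible growth by eye. Fluconazole as positive control. Mean ± SD of three replicates.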

| SMILES | MIC [µg/mL] |
| --- | --- |
| O=C(c1cccnc1)N1N=C(c2ccc(O)cc2)CC1c1ccccc1Cl (stereo not drawn) | 3.25 (≈ 8.6 µM) |
| CC(C)c1ccccc1C1CC(c2ccc(O)cc2)=NN1C(=O)c1cccnc1 (stereo not drawn) | 25 (≈ 64.9 µM) |
| OC(Cn1cncn1)(Cn1cncn1)c1ccc(F)cc1F [FLUCONAZOLE] | 25 (≈ 81.6 µM) |
| Cc1cc(C)c(C2CC(c3ccc(O)cc3)=NN2C(=O)c2cccnc2)c(C)c1 (stereo not drawn) | 25 (≈ 64.9 µM) |
| COc1ccc(OC)c(C2CC(c3ccc(O)cc3)=NN2C(=O)c2cccnc2)c1 (stereo not drawn) | 12.5 (≈ 31 µM) |
| O=C(c1cccnc1)N1N=C(c2ccc(O)cc2)CC1c1ccc(Br)cc1 (stereo not drawn) | 25 (≈ 59.2 µM) |
| CC(C)Oc1ccc(C2CC(c3ccc(O)cc3)=NN2C(=O)c2cccnc2)cc1 (stereo not drawn) | 12.5 (≈ 31.1 µM) |

Tested on: Staphylococcus aureus
Assay: Antibacterial activity against Staphylococcus aureus MTCC 3160 after 24 hrs by broth microdilution method
Format: functional
Conditions: MTCC 3160, 24 h
Outline: (§2)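 Broth microdilution per NCCLS in Mueller-Hinton broth, inoculum 5 x 10^5 CFU/ml. Compounds dissolved in DMSO, twofold serial dilutions made in sterile distilled water. Incubated at 35°C for 24 h. MIC (µg/ml) taken as the lowest concentration with no visible turbidity by unaided eye. Ciprofloxacin as positive control. Three replicates, mean ± SD.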

| SMILES | MIC [µg/mL] |
| --- | --- |
| O=C(c1cccnc1)N1N=C(c2ccc(O)cc2)CC1c1ccccc1Cl (stereo not drawn) | 75 (≈ 199 µM) |
| CC(C)c1ccccc1C1CC(c2ccc(O)cc2)=NN1C(=O)c1cccnc1 (stereo not drawn) | 25 (≈ 64.9 µM) |
| Cc1cc(C)c(C2CC(c3ccc(O)cc3)=NN2C(=O)c2cccnc2)c(C)c1 (stereo not drawn) | 12.5 (≈ 32.4 µM) |
| COc1ccc(OC)c(C2CC(c3ccc(O)cc3)=NN2C(=O)c2cccnc2)c1 (stereo not drawn) | 25 (≈ 62 µM) |
| O=C(c1cccnc1)N1N=C(c2ccc(O)cc2)CC1c1ccc(Br)cc1 (stereo not drawn) | 6.5 (≈ 15.4 µM) |
| CC(C)Oc1ccc(C2CC(c3ccc(O)cc3)=NN2C(=O)c2cccnc2)cc1 (stereo not drawn) | 50 (≈ 125 µM) |

Tested on: Plasmodium falciparum
Assay: Antimalarial activity against chloroquine-resistant Plasmodium falciparum RKL-9 schizont infected in RBC measured after 24 to 30 hrs hrs by giemsa staining based light microscopic method
Format: functional
Conditions: not given
Outline: (§3)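 Asynchronous cultures synchronised to rings with 5% aqueous sorbitol, other stages removed by centrifugation; parasitemia about 1% in fresh washed RBCs. Compounds dissolved in DMSO, diluted in RPMI-1640, tested at several concentrations in triplicate; drug-free wells as control. Incubation 37°C in CO2 for 24-30 h until schizont maturation; methanol-fixed Giemsa smears counted under oil immersion; % inhibition, IC50 by probit; n=2.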

| SMILES | IC50 [nM] |
| --- | --- |
| O=C(c1cccnc1)N1N=C(c2ccc(O)cc2)CC1c1ccccc1Cl (stereo not drawn) | 2330 |
| CC(C)c1ccccc1C1CC(c2ccc(O)cc2)=NN1C(=O)c1cccnc1 (stereo not drawn) | 1650 |
| Cc1cc(C)c(C2CC(c3ccc(O)cc3)=NN2C(=O)c2cccnc2)c(C)c1 (stereo not drawn) | 544 |
| COc1ccc(OC)c(C2CC(c3ccc(O)cc3)=NN2C(=O)c2cccnc2)c1 (stereo not drawn) | 330 |
| O=C(O)c1cn(C2CC2)c2cc(N3CCNCC3)c(F)cc2c1=O [CIPROFLOXACIN] | 401 |
| O=C(c1cccnc1)N1N=C(c2ccc(O)cc2)CC1c1ccc(Br)cc1 (stereo not drawn) | 970 |
| CC(C)Oc1ccc(C2CC(c3ccc(O)cc3)=NN2C(=O)c2cccnc2)cc1 (stereo not drawn) | 337 |

Tested on: not listed separately
Assay: Inhibition of beta-hematin formation assessed as reduction in acetate buffer-initiated hemozoin formation after 18 hrs by spectrophotometric method relative to control
Set-up: concentration or dose not given beside the values
Conditions: concentration not given here
Outline: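 Colorimetric β-hematin assay after Ncokazi and Egan. Haemin chloride in DMSO, with compounds at 0.12–5 molar equivalents to haemin and DMSO as control. Reaction started with acetate buffer pH 5.0 and run 18 h at 37°C. Pellet then washed with DMSO to remove unreacted haematin. % inhibition computed from test versus control absorbance. Duplicate determinations.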

| SMILES | inhibition [%] |
| --- | --- |
| CCN(CC)CCCC(C)Nc1ccnc2cc(Cl)ccc12 (stereo not drawn) | 87 |
| O=C(c1cccnc1)N1N=C(c2ccc(O)cc2)CC1c1ccccc1Cl (stereo not drawn) | 31 |
| CC(C)c1ccccc1C1CC(c2ccc(O)cc2)=NN1C(=O)c1cccnc1 (stereo not drawn) | 57 |
| Cc1cc(C)c(C2CC(c3ccc(O)cc3)=NN2C(=O)c2cccnc2)c(C)c1 (stereo not drawn) | 67 |
| COc1ccc(OC)c(C2CC(c3ccc(O)cc3)=NN2C(=O)c2cccnc2)c1 (stereo not drawn) | 71 |
| O=C(c1cccnc1)N1N=C(c2ccc(O)cc2)CC1c1ccc(Br)cc1 (stereo not drawn) | 76 |
| CC(C)Oc1ccc(C2CC(c3ccc(O)cc3)=NN2C(=O)c2cccnc2)cc1 (stereo not drawn) | 78 |

Tested on: not listed separately
Assay: Selectivity index, ratio of IC50 for human HepG2 cells to IC50 for chloroquine-resistant Plasmodium falciparum RKL-9 schizont infected in RBC
Format: toxicity
Conditions: read-out: Ratio IC50
Outline: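 HepG2 in RPMI 1640 with 10% FCS, 5 x 10^2 cells/well, serial dilutions (DMSO stocks) added after 1 h; 7 days at 37°C, 5% CO2; MTT 4 h, formazan in ethanol, absorbance 570 nm; IC50 by non-linear regression, one experiment in duplicate. Index = HepG2 IC50 / RKL-9 antiplasmodial IC50.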

| SMILES | selectivity ratio |
| --- | --- |
| O=C(c1cccnc1)N1N=C(c2ccc(O)cc2)CC1c1ccccc1Cl (stereo not drawn) | 20.5 |
| CC(C)c1ccccc1C1CC(c2ccc(O)cc2)=NN1C(=O)c1cccnc1 (stereo not drawn) | 30.1 |
| Cc1cc(C)c(C2CC(c3ccc(O)cc3)=NN2C(=O)c2cccnc2)c(C)c1 (stereo not drawn) | 100 |
| COc1ccc(OC)c(C2CC(c3ccc(O)cc3)=NN2C(=O)c2cccnc2)c1 (stereo not drawn) | 172 |
| O=C(c1cccnc1)N1N=C(c2ccc(O)cc2)CC1c1ccc(Br)cc1 (stereo not drawn) | 60.5 |
| CC(C)Oc1ccc(C2CC(c3ccc(O)cc3)=NN2C(=O)c2cccnc2)cc1 (stereo not drawn) | 139 |

Tested on: Pseudomonas aeruginosa
Assay: Antibacterial activity against Pseudomonas aeruginosa MTCC 741 after 24 hrs by broth microdilution method
Format: functional
Conditions: MTCC 741, 24 h
Outline: as §2

| SMILES | MIC [µg/mL] |
| --- | --- |
| O=C(c1cccnc1)N1N=C(c2ccc(O)cc2)CC1c1ccccc1Cl (stereo not drawn) | 3.25 (≈ 8.6 µM) |
| CC(C)c1ccccc1C1CC(c2ccc(O)cc2)=NN1C(=O)c1cccnc1 (stereo not drawn) | 12.5 (≈ 32.4 µM) |
| Cc1cc(C)c(C2CC(c3ccc(O)cc3)=NN2C(=O)c2cccnc2)c(C)c1 (stereo not drawn) | 6.5 (≈ 16.9 µM) |
| COc1ccc(OC)c(C2CC(c3ccc(O)cc3)=NN2C(=O)c2cccnc2)c1 (stereo not drawn) | 12.5 (≈ 31 µM) |
| O=C(c1cccnc1)N1N=C(c2ccc(O)cc2)CC1c1ccc(Br)cc1 (stereo not drawn) | 12.5 (≈ 29.6 µM) |
| CC(C)Oc1ccc(C2CC(c3ccc(O)cc3)=NN2C(=O)c2cccnc2)cc1 (stereo not drawn) | 50 (≈ 125 µM) |

Tested on: Bacillus subtilis
Assay: Antibacterial activity against Bacillus subtilis MTCC 121 after 24 hrs by broth microdilution method
Format: functional
Conditions: MTCC 121, 24 h
Outline: as §2

| SMILES | MIC [µg/mL] |
| --- | --- |
| O=C(c1cccnc1)N1N=C(c2ccc(O)cc2)CC1c1ccccc1Cl (stereo not drawn) | 12.5 (≈ 33.1 µM) |
| CC(C)c1ccccc1C1CC(c2ccc(O)cc2)=NN1C(=O)c1cccnc1 (stereo not drawn) | 12.5 (≈ 32.4 µM) |
| Cc1cc(C)c(C2CC(c3ccc(O)cc3)=NN2C(=O)c2cccnc2)c(C)c1 (stereo not drawn) | 12.5 (≈ 32.4 µM) |
| COc1ccc(OC)c(C2CC(c3ccc(O)cc3)=NN2C(=O)c2cccnc2)c1 (stereo not drawn) | 25 (≈ 62 µM) |
| O=C(O)c1cn(C2CC2)c2cc(N3CCNCC3)c(F)cc2c1=O [CIPROFLOXACIN] | 25 (≈ 75.4 µM) |
| O=C(c1cccnc1)N1N=C(c2ccc(O)cc2)CC1c1ccc(Br)cc1 (stereo not drawn) | 12.5 (≈ 29.6 µM) |
| CC(C)Oc1ccc(C2CC(c3ccc(O)cc3)=NN2C(=O)c2cccnc2)cc1 (stereo not drawn) | 75 (≈ 187 µM) |

Tested on: Escherichia coli
Assay: Antibacterial activity against Escherichia coli MTCC 51 after 24 hrs by broth microdilution method
Format: functional
Conditions: MTCC 51, 24 h
Outline: as §2

| SMILES | MIC [µg/mL] |
| --- | --- |
| O=C(c1cccnc1)N1N=C(c2ccc(O)cc2)CC1c1ccccc1Cl (stereo not drawn) | 50 (≈ 132 µM) |
| CC(C)c1ccccc1C1CC(c2ccc(O)cc2)=NN1C(=O)c1cccnc1 (stereo not drawn) | 3.25 (≈ 8.43 µM) |
| Cc1cc(C)c(C2CC(c3ccc(O)cc3)=NN2C(=O)c2cccnc2)c(C)c1 (stereo not drawn) | 6.5 (≈ 16.9 µM) |
| COc1ccc(OC)c(C2CC(c3ccc(O)cc3)=NN2C(=O)c2cccnc2)c1 (stereo not drawn) | 25 (≈ 62 µM) |
| O=C(O)c1cn(C2CC2)c2cc(N3CCNCC3)c(F)cc2c1=O [CIPROFLOXACIN] | 12.5 (≈ 37.7 µM) |
| O=C(c1cccnc1)N1N=C(c2ccc(O)cc2)CC1c1ccc(Br)cc1 (stereo not drawn) | 25 (≈ 59.2 µM) |
| CC(C)Oc1ccc(C2CC(c3ccc(O)cc3)=NN2C(=O)c2cccnc2)cc1 (stereo not drawn) | 6.5 (≈ 16.2 µM) |

Tested on: HepG2
Assay: Cytotoxicity against human HepG2 cells assessed as reduction in cell viability after 7 days by MTT assay
Format: cell-based
Conditions: HepG2, 168 h
Outline: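 HepG2 cells maintained in RPMI 1640 with 10% FCS. Seeded at 5 x 10^2 cells per well and pre-incubated 1 h at 37°C, 5% CO2. Serial dilutions from DMSO stocks added, with medium and DMSO solvent controls. Cells incubated seven days, then MTT (5 mg/ml) added for 4 h. Formazan dissolved in ethanol, A570 read. IC50 by non-linear regression of % growth against log concentration.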

| SMILES | IC50 [nM] |
| --- | --- |
| O=C(c1cccnc1)N1N=C(c2ccc(O)cc2)CC1c1ccccc1Cl (stereo not drawn) | 47700 |
| CC(C)c1ccccc1C1CC(c2ccc(O)cc2)=NN1C(=O)c1cccnc1 (stereo not drawn) | 49700 |
| Cc1cc(C)c(C2CC(c3ccc(O)cc3)=NN2C(=O)c2cccnc2)c(C)c1 (stereo not drawn) | 54500 |
| COc1ccc(OC)c(C2CC(c3ccc(O)cc3)=NN2C(=O)c2cccnc2)c1 (stereo not drawn) | 56800 |
| O=C(O)c1cn(C2CC2)c2cc(N3CCNCC3)c(F)cc2c1=O [CIPROFLOXACIN] | 27000 |
| O=C(c1cccnc1)N1N=C(c2ccc(O)cc2)CC1c1ccc(Br)cc1 (stereo not drawn) | 58700 |
| CC(C)Oc1ccc(C2CC(c3ccc(O)cc3)=NN2C(=O)c2cccnc2)cc1 (stereo not drawn) | 45400 |

Tested on: Plasmodium falciparum
Assay: Antimalarial activity against chloroquine-sensitive Plasmodium falciparum MRC-2 schizont infected in RBC measured after 24 to 30 hrs hrs by giemsa staining based light microscopic method
Format: functional
Conditions: not given
Outline: as §3

| SMILES | IC50 [nM] |
| --- | --- |
| O=C(c1cccnc1)N1N=C(c2ccc(O)cc2)CC1c1ccccc1Cl (stereo not drawn) | 240 |
| CC(C)c1ccccc1C1CC(c2ccc(O)cc2)=NN1C(=O)c1cccnc1 (stereo not drawn) | 110 |
| Cc1cc(C)c(C2CC(c3ccc(O)cc3)=NN2C(=O)c2cccnc2)c(C)c1 (stereo not drawn) | 94 |
| COc1ccc(OC)c(C2CC(c3ccc(O)cc3)=NN2C(=O)c2cccnc2)c1 (stereo not drawn) | 40 |
| O=C(c1cccnc1)N1N=C(c2ccc(O)cc2)CC1c1ccc(Br)cc1 (stereo not drawn) | 141 |
| CC(C)Oc1ccc(C2CC(c3ccc(O)cc3)=NN2C(=O)c2cccnc2)cc1 (stereo not drawn) | 38 |

Tested on: Candida albicans
Assay: Antifungal activity against Candida albicans MTCC 227 after 48 hrs by broth microdilution method
Format: functional
Conditions: MTCC 227, 48 h
Outline: as §1

| SMILES | MIC [µg/mL] |
| --- | --- |
| O=C(c1cccnc1)N1N=C(c2ccc(O)cc2)CC1c1ccccc1Cl (stereo not drawn) | 6.5 (≈ 17.2 µM) |
| CC(C)c1ccccc1C1CC(c2ccc(O)cc2)=NN1C(=O)c1cccnc1 (stereo not drawn) | 50 (≈ 130 µM) |
| OC(Cn1cncn1)(Cn1cncn1)c1ccc(F)cc1F [FLUCONAZOLE] | 12.5 (≈ 40.8 µM) |
| Cc1cc(C)c(C2CC(c3ccc(O)cc3)=NN2C(=O)c2cccnc2)c(C)c1 (stereo not drawn) | 50 (≈ 130 µM) |
| COc1ccc(OC)c(C2CC(c3ccc(O)cc3)=NN2C(=O)c2cccnc2)c1 (stereo not drawn) | 75 (≈ 186 µM) |
| O=C(c1cccnc1)N1N=C(c2ccc(O)cc2)CC1c1ccc(Br)cc1 (stereo not drawn) | 50 (≈ 118 µM) |
| CC(C)Oc1ccc(C2CC(c3ccc(O)cc3)=NN2C(=O)c2cccnc2)cc1 (stereo not drawn) | 6.5 (≈ 16.2 µM) |
